Shown is part of a subset that was picked to be rich in hits.
T cruzi HTS: intracellular Trypanosoma cruzi inhibition; intracellular Trypanosoma cruzi in host cells, plate reader; activity score (inhibition), % at 5.01 µM; hit rate 4.9% among 22,000; AID 651903; in the data active = activity score above about 55%;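 also: parasites and compound incubated about four days before reading; 0% = median of neutral control wells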
A1 apoptosis 2: blocks A1, raising caspase activity. 24,000 tested, under 10 active. MEF A1-2A-BIM cells, caspase-Glo luminescence, 3 h; percent of clofoctol response, DMSO zero. caspase activation, % (no concentration beside the values); in the data active = caspase activation above about 5.9%
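Evaluation: Caspase-3/7 activity from luminescence increase | Assay system: A1-2A-BIM mouse embryonic fibroblasts | Quantity: 2500 MEF cells/well | Medium: RPMI-1640 plus 10% FBS | Detection: Caspase-Glo 3/7 luminescence, 1 h at room temperature | Dosing: 50 nL compound per well, pinned | Timing: Cells settled overnight, compound exposure 3 h at 37 °C, 5% CO2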
INS-1E rescue: rescue of cytokine-induced death in INS-1E beta cells; hit rate 0.1% among 20,000; INS-1E cytokine-induced death, ATP luminescence, 48 h; normalised: neutral wells 0, positive control 100; protection from cytokine-induced ATP loss, % at 10 µM; AID 488910;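 active = mean replicate protection from cytokine-induced ATP loss at least 50% and at least 75% of replicates each reaching 50%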
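Assay system: INS-1E rat insulinoma cells. Amount: 8000 cells per well. Medium: phenol-red-free RPMI with 5% fetal bovine serum. Reagent: IL-1β, TNF-α and IFN-γ cytokine mix. Doses: one compound concentration, pin transfer. Schedule: 48 h co-treatment, 10 min post-lysis read. Detection: CellTiter-Glo luminescence measuring cellular ATP.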
* = called active by the depositor; / = no result given.

SMILES	T cruzi HTS	A1 apoptosis 2	INS-1E rescue
C[C@H]1CN([C@@H](C)CO)C(=O)c2cccc(NS(=O)(=O)c3ccccc3)c2O[C@H]1CN(C)Cc1ccc(C(F)(F)F)cc1	31	/	0
C[C@@H]1CN([C@@H](C)CO)C(=O)c2cccc(NC(=O)c3nc4ccccc4s3)c2O[C@@H]1CN(C)Cc1ccc(C(F)(F)F)cc1	61*	-1	-56
NC(=O)[C@H]1[C@@H]2C(=O)O[C@@H](c3ccccc3)[C@@H](c3ccccc3)N2[C@@H](c2ccc(O)cc2)[C@]12C(=O)Nc1ccccc12	/	0	/
C[C@H](CO)N1C[C@H](C)[C@H](CN(C)Cc2ccncc2)Oc2c(NC(=O)c3ccncc3)cccc2C1=O	-8	0	4
COC(=O)CCCCCCC(=O)N/N=C/[C@@H](O)[C@H](O)[C@H](O)CO	-19	/	5
CC1=C(C/C=N/NC(=O)c2ccccc2O)C(C)(C)CCC1	-24	0	1
C[C@@H]1CN([C@H](C)CO)C(=O)c2cc(NC(=O)Nc3ccc4c(c3)OCO4)ccc2O[C@H]1CN(C)Cc1ccc(Oc2ccccc2)cc1	-6	/	/
COc1ccc(CN(C)C[C@H]2Oc3ccc(NC(=O)Cc4cn(C)c5ccccc45)cc3CC(=O)N([C@H](C)CO)C[C@H]2C)cc1	14	1	-7
C[C@@H]1CN([C@H](C)CO)C(=O)Cc2cc(NC(=O)Nc3ccc4c(c3)OCO4)ccc2O[C@H]1CN(C)CC1CCCCC1	64*	0	-15
C[C@@H]1CCCCO[C@H](CN(C)Cc2ccccc2)[C@@H](C)CN([C@H](C)CO)C(=O)c2cc(NC(=O)Nc3ccc(C(F)(F)F)cc3)ccc2O1	71*	0	-18
C[C@@H]1CCCCO[C@H](CN(C)CC2CCCCC2)[C@H](C)CN([C@H](C)CO)C(=O)c2cc(NC(=O)Nc3ccc4c(c3)OCO4)ccc2O1	/	0	/
C[C@@H]1CN([C@@H](C)CO)C(=O)c2cccc(NC(=O)c3nc4ccccc4s3)c2O[C@H]1CN(C)C(=O)Nc1ccc(C(F)(F)F)cc1	84*	1	-11
C[C@H](CO)N1C[C@H](C)[C@H](CN(C)Cc2ccc(C(=O)Nc3ccccc3N)cc2)Oc2ccc(NC(=O)Nc3ccc(C(F)(F)F)cc3)cc2CC1=O	82*	/	-21
C[C@H](CO)N1C[C@H](C)[C@@H](CN(C)Cc2ccc(C(=O)Nc3ccccc3N)cc2)Oc2c(NC(=O)c3nc4ccccc4s3)cccc2C1=O	71*	0	2
C[C@H](CO)N1C[C@H](C)[C@@H](CN(C)C(=O)Nc2ccc(C(F)(F)F)cc2)Oc2c(NC(=O)c3nc4ccccc4s3)cccc2C1=O	58*	-1	-11
C[C@@H]1CN([C@@H](C)CO)C(=O)c2cc(NC(=O)Nc3ccccc3)ccc2O[C@@H](C)CCCCO[C@@H]1CN(C)Cc1ccc(C(F)(F)F)cc1	/	-1	/
C[C@H](CO)N1C[C@H](C)[C@H](CN(C)Cc2ccc(Oc3ccccc3)cc2)Oc2c(NC(=O)C3CCOCC3)cccc2C1=O	7	0	-9
C[C@H](CO)N1C[C@H](C)[C@@H](CN(C)S(=O)(=O)c2ccc(Cl)cc2)Oc2c(NC(=O)c3nc4ccccc4s3)cccc2C1=O	66*	-1	-6
Cc1ccc(/C=N/NC(=O)c2ccc(C(=O)NO)cc2)o1	-3	2	6
CC(C)(C)OC(=O)NC1(/C=N/NC(=O)CCCCC(=O)NO)CCCC1	9	1	-2
COc1cc(/C=N/NC(=O)c2ccccn2)c(Br)cc1O	-9	-9	3
COc1ccc(/C=N/NC(=O)c2ccccn2)c(O)c1	35	-13	-119
COc1cccc(-n2cc(C(=O)NO)nn2)c1	/	-1	/
C[C@H]1CN([C@@H](C)CO)C(=O)c2cc(NS(=O)(=O)c3ccc(F)cc3)ccc2O[C@@H]1CN(C)Cc1ccc(Oc2ccccc2)cc1	69*	/	-16
C[C@@H]1CCCCO[C@@H](CN(C)Cc2ccccc2)[C@@H](C)CN([C@@H](C)CO)C(=O)c2cc(NC(=O)Nc3ccc(C(F)(F)F)cc3)ccc2O1	/	1	/
SMILES	T cruzi HTS	A1 apoptosis 2	INS-1E rescue
Cc1nnc(Sc2ccc(/C=N/NC(=O)c3ccc(C(=O)NO)cc3)o2)n1C	-14	1	7
COc1ccc(/C=N/NC(=O)c2ccccn2)cc1Br	0	-5	-3
C[C@H]1CN([C@@H](C)CO)C(=O)c2cccc(NS(C)(=O)=O)c2O[C@H]1CN(C)Cc1ccccc1	-8	1	-6
C[C@H]1CN([C@@H](C)CO)C(=O)Cc2cc(NC(=O)Nc3ccc(C(F)(F)F)cc3)ccc2O[C@@H]1CN(C)Cc1ccc(Cl)c(Cl)c1	-5	/	-12
C[C@H]1CN([C@@H](C)CO)C(=O)Cc2cc(NS(=O)(=O)c3ccc(Cl)cc3)ccc2O[C@H]1CN(C)Cc1ccc(Cl)c(Cl)c1	29	-1	-25
COc1ccc(CN(C)C[C@@H]2Oc3ccc(NS(=O)(=O)c4ccccc4)cc3CC(=O)N([C@@H](C)CO)C[C@@H]2C)cc1	17	/	4
COc1ccc(CN(C)C[C@@H]2Oc3ccc(NS(=O)(=O)c4ccc(Cl)cc4)cc3CC(=O)N([C@H](C)CO)C[C@H]2C)cc1	68*	-1	0
C[C@@H]1CN([C@H](C)CO)C(=O)Cc2cc(NC(=O)Nc3ccc4c(c3)OCO4)ccc2O[C@H]1CN(C)Cc1ccc(Cl)c(Cl)c1	68*	/	-13
COc1ccc(S(=O)(=O)Nc2ccc3c(c2)C(=O)N([C@H](C)CO)C[C@H](C)[C@H](CN(C)C(=O)Nc2ccc(C(F)(F)F)cc2)OCCCC[C@@H](C)O3)cc1	65*	-1	-19
C[C@H]1CN([C@@H](C)CO)C(=O)c2cccc(NC(=O)c3ccncc3)c2O[C@H]1CN(C)Cc1ccc(-c2ccccc2)cc1	72*	2	-10
C[C@@H]1CN([C@@H](C)CO)C(=O)c2cc(NS(=O)(=O)c3ccc(Cl)cc3)ccc2O[C@H]1CN(C)Cc1ccc(Cl)c(Cl)c1	58*	1	-8
C[C@@H]1CN([C@@H](C)CO)C(=O)Cc2cc(NC(=O)CCC(F)(F)F)ccc2O[C@H]1CN(C)Cc1ccc(Oc2ccccc2)cc1	/	0	/
O=C(N/N=C/c1ccc(-c2cccc(Cl)c2)o1)c1ccccc1O	-18	-1	-17
COc1cccc(S(=O)(=O)N(C)C[C@@H]2Oc3ncc(-c4cccc(F)c4)cc3C(=O)N([C@H](C)CO)C[C@@H]2C)c1	30	/	/
C[C@@H]1CN([C@H](C)CO)C(=O)c2cccc(NC(=O)c3ccncc3)c2O[C@H]1CN(C)Cc1ccc(Cl)c(Cl)c1	76*	-1	1
C[C@H](CO)N1C[C@H](C)[C@H](CN(C)Cc2ccccc2)Oc2c(NC(=O)c3ccc(-c4nccs4)cc3)cccc2C1=O	-24	/	-3
C[C@@H]1CN([C@@H](C)CO)C(=O)Cc2cc(NC(=O)Nc3ccc(C(F)(F)F)cc3)ccc2O[C@@H]1CN(C)Cc1ccncc1	69*	1	-17
C[C@H]1CN([C@@H](C)CO)C(=O)c2cc(NS(=O)(=O)c3cccs3)ccc2O[C@@H]1CN(C)Cc1ccc(C(F)(F)F)cc1	/	0	/
Cc1noc(C)c1NC(=O)Nc1cccc2c1O[C@@H](CN(C)S(C)(=O)=O)[C@@H](C)CN([C@@H](C)CO)C2=O	67*	/	-59
C[C@@H]1CN([C@@H](C)CO)C(=O)c2cccc(NC(=O)c3ccncc3)c2O[C@@H]1CN(C)CC1CCCCC1	-3	/	-4
Cc1ccc(S(=O)(=O)N(C)C[C@H]2Oc3c(NC(=O)Nc4ccc(C(F)(F)F)cc4)cccc3C(=O)N([C@H](C)CO)C[C@@H]2C)cc1	27	/	-14

Screens (PubChem BioAssay)
